Compound activity as filed in PubChem.
The full list was thinned out, with hits kept by preference.
GASC1 inh: inhibitors of GASC-1 (KDM4C) histone demethylase, primary screen, biochemical, single concentration HTS | Lysine-specific demethylase 4C (Homo sapiens), Q9H3R0 | GST-KDM4C 2-372, H3K9me3 peptide, LANCE TR-FRET | inhibition, % at 12.5 µM | actives 0.15% (n = 96,000) | AID 720574, 2013;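 active = mean replicate inhibition above about 25%, with at least 55% of replicates also reaching it, limit read from the data, passing the limit was not always enough; inconclusive = only one of those two conditions met; inactive = neither condition met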
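Compound: one test concentration per compound; Material: GST-GASC-1 enzyme fragment 2-372; Amount: GASC-1 enzyme at 10 nM final in reaction; Also added: H3K9me3 peptide substrate, Fe(II), 2-oxoglutarate; Technique: LANCE TR-FRET; Times: 30 min demethylation and 1 h detection at room temperature.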
T cruzi growth-1: T. cruzi intracellular proliferation inhibitors, primary screen, cell-based, beta-gal Tulahuen parasites, NIH3T3 host, luminescence. T. cruzi beta-gal in NIH3T3, GalScreen luminescence, 90 h. inhibition, % at 8.34 µM. actives 5.9% (n = 77,000). AID 624255, 2012;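 active = mean inhibition above about 93%, with at least 55% of replicates each passing it, limit read from the data, passing the limit was not always enough; inconclusive = only one of those two conditions holds; inactive = neither condition holds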
IDH1 mut inh: inhibitors of IDH1 R132H reductase, primary screen, biochemical, plate reader, single point; Isocitrate dehydrogenase [NADP] cytoplasmic (Homo sapiens), O75874; diaphorase/resazurin fluorescence, 60 min; inhibition, % at 10 µM; actives 0.18% (n = 70,000); AID 624101, 2012; in the data active = inhibition above about 34%; inconclusive = no clear call, values can overlap the other calls; inactive = below about 11%;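 note: 0% = DMSO and 100% = no enzyme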
Target sequence (O75874 whole entry R132H): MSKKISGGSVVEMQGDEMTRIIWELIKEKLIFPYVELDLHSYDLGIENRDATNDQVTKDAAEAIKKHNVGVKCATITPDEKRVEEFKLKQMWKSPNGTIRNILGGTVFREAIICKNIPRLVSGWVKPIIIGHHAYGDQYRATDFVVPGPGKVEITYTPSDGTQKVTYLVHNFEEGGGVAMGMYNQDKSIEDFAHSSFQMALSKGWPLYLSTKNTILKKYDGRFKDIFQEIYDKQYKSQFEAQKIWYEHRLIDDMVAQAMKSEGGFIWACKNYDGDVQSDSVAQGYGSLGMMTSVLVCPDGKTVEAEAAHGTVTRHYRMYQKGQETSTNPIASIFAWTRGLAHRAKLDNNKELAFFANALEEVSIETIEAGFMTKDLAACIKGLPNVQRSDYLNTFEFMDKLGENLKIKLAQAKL
T cruzi growth-2: T. cruzi intracellular proliferation inhibitors, confirmation, cell-based, NIH3T3 host, beta-gal parasite, luminescence, cherry-pick; inhibition, % at 8.35 µM; T. cruzi beta-gal in NIH3T3, GalScreen luminescence, 90 h; actives 72% (n = 5,600); shares compounds with T cruzi growth-1;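 active = mean replicate inhibition above about 95% and at least 55% of replicates individually reaching it, limit read from the data; inconclusive = only one of the two criteria is met; inactive = neither criterion is met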
T cruzi growth-3: inhibitors of intracellular T. cruzi replication, confirmation, NIH3T3 host cells, beta-gal parasites, cherry-pick, set 2; inhibition, % at 2.09 µM; T. cruzi beta-gal in NIH3T3, GalScreen luminescence, 90 h; shares compounds with T cruzi growth-1; actives 21% (n = 5,600);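 active = mean inhibition above about 95%, with at least 55% of replicates also reaching it, limit read from the data; inconclusive = meets just one of the two conditions; inactive = meets neither condition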;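 note: plate controls were neutral control median for no effect and positive control median for full effect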
NIH3T3 tox: cytotoxicity in mouse NIH/3T3 fibroblasts, confirmation, cytotoxicity control for T. cruzi proliferation inhibitor project, cell-based, cherry-pick, single point; shares compounds with T cruzi growth-1; NIH/3T3 viability, CellTiter-Glo ATP luminescence, 90 h; cytotoxicity (signal decrease), % at 8.35 µM; actives 14% (n = 5,600); AID 651742, 2012;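 active = mean signal decrease across replicates above about 35% based on untreated-well scatter, with enough replicates individually passing, limit read from the data; inconclusive = no rule stated though some were filed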;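 note: 0% = median of neutral control wells and 100% = median of positive control wells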
NIH3T3 tox 2: NIH/3T3 fibroblast cytotoxicity, confirmation, cytotoxicity control, cell-based, cherry-pick, single point, set 2; shares compounds with T cruzi growth-1; NIH/3T3 viability, CellTiter-Glo ATP luminescence, 90 h; inhibition, % at 24.9 µM; actives 56% (n = 5,600); AID 651744, 2012;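 active = mean loss of cell viability signal at or above a set limit, and enough replicates individually reaching it; inconclusive = meets only the mean limit or only the replicate share; inactive = meets neither condition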;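 note: 0% = median of neutral control wells and 100% = median of positive control wells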
* marks the source's active call; other numbers are inactive results; ? = inconclusive; . = not tested or not shown.

SMILES	GASC1 inh	T cruzi growth-1	IDH1 mut inh	T cruzi growth-2	T cruzi growth-3	NIH3T3 tox	NIH3T3 tox 2
CC(=O)N(C)C[C@@H]1OCc2ccccc2-c2c(n(C)c3ccccc23)C(=O)N([C@@H](C)CO)C[C@H]1C	-1.4	-36.1	0.0	.	.	.	.
N#C[C@H]1[C@H](c2ccc(C#CC3CCCC3)cc2)[C@@H](CO)N1C(=O)Nc1ccc(F)cc1	-0.7	92.5	.	.	.	.	.
COc1ccc(S(=O)(=O)N(C)C[C@H]2Oc3ccc(NC(=O)Cn4cnnn4)cc3C(=O)N([C@H](C)CO)C[C@H]2C)cc1	-0.2	49.6	-1.7	.	.	.	.
COc1cccc(NC(=O)N[C@@H]2C=C[C@H](CC(=O)N3CCCCC3)O[C@@H]2CO)c1	0.6	.	.	.	.	.	.
C[C@@H]1CN([C@H](C)CO)C(=O)Cc2cc(NC(=O)c3ccncc3)ccc2O[C@@H]1CN(C)Cc1ccccc1	-0.5	45.0	2.8	.	.	.	.
C[C@H](CO)N1C[C@H](C)[C@@H](CN(C)Cc2ccc(-c3ccccc3)cc2)Oc2ccc(NC(=O)c3ccncc3)cc2CC1=O	0.2	125.1*	-4.9	112.1*	81.9	18.7	106.3*
Cc1noc(C)c1NC(=O)Nc1ccc2c(c1)C(=O)N([C@@H](C)CO)C[C@@H](C)[C@H](CN(C)C(=O)CCCN(C)C)OCCCC[C@@H](C)O2	1.2	-3.5	2.9	.	.	.	.
O=C(CN1CCOCC1)N1CCCCN2[C@H](C1)[C@H](c1ccc(C#Cc3ccccc3)cc1)[C@@H]2CO	0.5	77.8	.	.	.	.	.
O=C(C[C@H]1C=C[C@@H](NC(=O)CCN2CCCCC2)[C@H](CO)O1)Nc1ccccc1	-0.2	.	.	.	.	.	.
COc1cccc(NC(=O)N(C)C[C@H]2Oc3cc(C#Cc4ccncc4)ccc3S(=O)(=O)N([C@@H](C)CO)C[C@@H]2C)c1	-1.5	70.4	.	.	.	.	.
Cc1ccc(-c2ccc3c(c2)O[C@H](CN(C)C(=O)Nc2ccc(F)cc2)[C@@H](C)CN([C@@H](C)CO)S3(=O)=O)cc1	3.9	114.2*	0.6	103.2*	92.3	40.4*	96.1*
C[C@@H]1CN([C@H](C)CO)C(=O)c2cc(NS(=O)(=O)c3ccc(Cl)cc3)ccc2O[C@@H](C)CCCCO[C@H]1CN(C)S(=O)(=O)c1ccc(F)cc1	-0.3	103.3*	0.7	100.5*	110.0*	8.4	-8.8
C[C@@H](NC(=O)[C@H]1[C@H](CO)[C@H]2Cn3c(ccc(-c4cccnc4)c3=O)[C@@H]1N2C)c1ccccc1	-1.2	4.3	.	.	.	.	.
C[C@@H]1CCCCO[C@H](CN(C)Cc2ccc(Cl)c(Cl)c2)[C@@H](C)CN([C@@H](C)CO)C(=O)c2cc(NC(=O)C3CCCCC3)ccc2O1	-1.4	90.2	.	.	.	.	.
COc1ccc(-c2ccc([C@H]3[C@H](CO)N4CCCCN(C(=O)NC(C)C)C[C@@H]34)cc2)cc1	0.6	105.2*	.	113.5*	37.9	13.5	24.8*
C[C@H](CO)N1C[C@H](C)[C@H](CN(C)C(=O)c2cccc(F)c2)Oc2ncc(/C=C/c3ccccc3)cc2C1=O	-4.4	106.7*	-3.5	106.6*	46.4	27.1	66.6*
C[C@@H]1CN([C@H](C)CO)C(=O)c2cc(C#Cc3ccncc3)cnc2O[C@H]1CN(C)CC1CCOCC1	-0.4	-44.2	3.9	.	.	.	.
C[C@@H]1CN([C@H](C)CO)S(=O)(=O)c2ccc(C3=CCCCC3)cc2O[C@@H]1CN(C)Cc1ccncc1	1.8	109.8*	15.3	99.9*	85.1	29.1	67.2*
CCCNC(=O)C[C@H]1C[C@H]2c3cc(NC(=O)CN(C)C)ccc3O[C@H]2[C@@H](CO)O1	0.1	101.3*	-1.1	7.4	-3.3	-4.7	3.3
